Active and inactive are the calls of the source. The calls are words filed in the database; no cut-off is given here.
How the values were obtained:
[1] = Stability in pH 7.4 buffer assessed as compound hydrolysis measured after 18 hrs by UPLC; type: physicochemical; conditions: read-out: Drug degradation
Summary of the method: (§1)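 The ester was incubated in buffer at pH 7.4 or pH 10. Remaining ester and the hydrolysed carboxylic acid were followed over time by UPLC, at time points out to 82 h.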

[2] = Drug level in Lewis rat blood at 30 mg/kg, po administered as single dose measured 24 hrs post dose; conditions: read-out: Drug uptake
Rattus norvegicus [3] = experiment: Induction of capillary leakage in Lewis rat Evans blue dye lung leakage model at 30 mg/kg, po bid measured 6 hrs after 6 hrs relative to untreated control; type: organism-based; parameters: dose 30 mg/kg, route oral; conditions: in vivo
Summary of the method: (§2)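 Male Lewis rats were gavaged twice daily with vehicle or 30 mg/kg in 30% PEG200/buffer. Evans blue dye (20 mg/2 mL NaCl/kg iv) was given under anesthesia at 5, 23 or 95 h. One hour later the rats were bled, lungs were perfused with saline, dried at 60 °C for 24 h, weighed, and dye was extracted in formamide (24 h, 37 °C). Thoracic fluid volume was also recorded.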

Rattus norvegicus [4] = experiment: Induction of capillary leakage in Lewis rat Evans blue dye lung leakage model at 30 mg/kg, po bid measured 96 hrs after 6 hrs relative to untreated control; type: organism-based; parameters: dose 30 mg/kg, route oral; conditions: in vivo; summary of the method: as §2
[5] = Cmax in Lewis rat blood at 30 mg/kg, po administered as single dose measured 8 hrs post dose
Rattus norvegicus [6] = experiment: Toxicity in stringent Dark Agouti to Lewis rat heterotopic vascular heart allotransplantation model assessed as compound tolerance at 30 mg/kg, po bid coadministered with 0.3 mg/kg, qd everolimus; type: organism-based; conditions: in vivo
Summary of the method: (§3)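 DA donor hearts were grafted into Lewis recipients. Treatment started 3 days before transplantation: prodrug 30 mg/kg po b.i.d. (PEG200/water, pH 5) alone or with sotrastaurin 10 mg/kg po b.i.d. or everolimus 0.3 mg/kg po q.d. Grafts were followed to rejection or up to 50 days. Allografts were formalin-fixed, cut at 3 μm, stained with H&E and trichrome, and scored for rejection. Lymphocytes were counted weekly before dosing, and body weight was monitored.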

[7] = Stability in pH 10 buffer assessed as compound remaining measured after 17 hrs by UPLC; type: physicochemical; conditions: pH 10, 17 h; summary of the method: as §1
Rattus norvegicus [8] = experiment: Induction of capillary leakage in Lewis rat Evans blue dye lung leakage model assessed as thorax fluid level at 30 mg/kg, po bid measured after 6 hrs relative to untreated control; type: organism-based; parameters: dose 30 mg/kg, route oral; conditions: in vivo; summary of the method: as §2
[9] = Stability in pH 7.4 buffer assessed as compound hydrolysis measured after 82 hrs by UPLC; type: physicochemical; conditions: pH 7.4, 82 h; summary of the method: as §1
Rattus norvegicus [10] = experiment: Increase in allograft survival in stringent Dark Agouti to Lewis rat heterotopic vascular heart allotransplantation model assessed as allograft mean survival time at 30 mg/kg, po bid coadministered with 0.3 mg/kg, qd everolimus (reference value: 6 days); type: functional
Blood = experiment: Drug level in Lewis rat blood assessed as level of (S)-2-{[3'-(4-Chloro-2,5-dimethylphenylsulfonylamino)-3,5-dimethylbiphenyl-4-carbonyl]methylamino}-4-dimethylaminobutyric Acid Hydrochloride at 30 mg/kg, po administered as single dose measured 24 hrs post dose; conditions: in vivo
Rattus norvegicus [11] = experiment: Reduction in peripheral blood lymphocytes in Lewis rat assessed as remaining circulating lymphocytes level at 30 mg/kg, po administered as single dose measured 14 hrs post dose by automated hematology analyzer; type: functional
Summary of the method: (§4)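 Male Lewis rats receive a single oral dose of compound or vehicle, freshly made in 30% PEG200/buffer. Blood (<200 μL) is drawn by sublingual puncture under isoflurane 5% v/v at baseline and later time points. Lymphocytes are counted on an automated hematology analyzer, and each animal's change is expressed as percent of its own pre-treatment baseline.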

Rattus norvegicus [12] = experiment: Reduction in peripheral blood lymphocytes in Lewis rat assessed as remaining circulating lymphocytes level at 30 mg/kg, po, qd for 5 days by automated hematology analyzer; type: functional
Summary of the method: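 Male Lewis rats were dosed daily at 30 mg/kg po for 5 days. Blood lymphocytes were counted on an automated hematology analyzer once a day, before the next dose, and expressed relative to the pretreatment baseline.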

Rattus norvegicus [13] = experiment: Reduction in peripheral blood lymphocytes in Lewis rat assessed as remaining circulating lymphocytes level at 30 mg/kg, po administered as single dose measured 24 hrs post dose by automated hematology analyzer; type: functional; summary of the method: as §4
Rattus norvegicus [14] = experiment: Increase in allograft survival in stringent Dark Agouti to Lewis rat heterotopic vascular heart allotransplantation model assessed as improvement in histological changes at 30 mg/kg, po bid coadministered with 0.3 mg/kg, qd everolimus by hematoxylin and eosin staining; type: functional, organism-based; summary of the method: as §3
Rattus norvegicus [15] = experiment: Toxicity in stringent Dark Agouti to Lewis rat heterotopic vascular heart allotransplantation model assessed as incidence of histopathological changes at 30 mg/kg, po bid coadministered with 0.3 mg/kg, qd everolimus by hematoxylin and eosin staining; type: organism-based; conditions: in vivo; summary of the method: as §3
Rattus norvegicus [16] = experiment: Toxicity in stringent Dark Agouti to Lewis rat heterotopic vascular heart allotransplantation model assessed as compound tolerance at 30 mg/kg, po bid; type: organism-based; parameters: dose 30 mg/kg, route oral; conditions: in vivo; summary of the method: as §3
[17] = Stability in pH 1 buffer by UPLC; type: physicochemical; conditions: read-out: Stability
Rattus norvegicus [18] = experiment: Increase in allograft survival in stringent Dark Agouti to Lewis rat heterotopic vascular heart allotransplantation model assessed as allograft mean survival time at 30 mg/kg, po bid coadministered with 10 mg/kg, bid sotrastaurin (reference value: 6 days); type: functional
Summary of the method: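 This was a DA-to-Lewis heart allograft model with co-treatment from 3 days before transplantation. The prodrug was given po b.i.d. in PEG200/water at pH 5, plus the PKC inhibitor po b.i.d. in D-glucose/PEG400/water/HCl. Lymphocytes were counted weekly before dosing, and blood levels of both drugs were determined. Survival was followed up to 50 days, as median days, with H&E and trichrome histology.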

[19] = Drug level in Lewis rat blood at 30 mg/kg, po administered as single dose measured 0.25 hrs post dose; conditions: read-out: Drug uptake
[20] = Stability in pH 7.4 buffer assessed as compound hydrolysis measured after 49 hrs by UPLC; type: physicochemical; conditions: read-out: Drug degradation; summary of the method: as §1
[21] = Stability in pH 7.4 buffer assessed as compound hydrolysis measured after 2 hrs by UPLC; type: physicochemical; conditions: read-out: Drug degradation; summary of the method: as §1
[22] = Stability in pH 10 buffer assessed as compound remaining measured after 2 hrs by UPLC; type: physicochemical; conditions: read-out: Stability; summary of the method: as §1
Rattus norvegicus [23] = experiment: Toxicity in stringent Dark Agouti to Lewis rat heterotopic vascular heart allotransplantation model assessed as change in body weight at 30 mg/kg, po bid coadministered with 0.3 mg/kg, qd everolimus; type: organism-based; conditions: in vivo; summary of the method: as §3
Rattus norvegicus [24] = experiment: Toxicity in stringent Dark Agouti to Lewis rat heterotopic vascular heart allotransplantation model assessed as incidence of histopathological changes at 30 mg/kg, po bid coadministered with 10 mg/kg, bid sotrastaurin by hematoxylin and eosin staining; type: organism-based; conditions: in vivo
Summary of the method: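 DA hearts grafted into rat recipients. Test agent 30 mg/kg po b.i.d. (in PEG200/water, pH 5 with 0.1 M HCl) plus the PKC inhibitor 10 mg/kg po b.i.d. (in D-glucose/PEG400/water/0.1 M HCl), started 3 days before transplantation. The study ended at rejection or a set end point. Grafts were formalin-fixed and paraffin-embedded, and 3 μm sections were stained with H&E and trichrome. Acute cellular rejection (0–3R), vasculopathy and fibrosis were scored; lungs were also examined.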

## COC(=O)[C@H](CCN(C)C)N(C)C(=O)c1c(C)cc(-c2cccc(NS(=O)(=O)c3cc(C)c(Cl)cc3C)c2)cc1C
[1]
  degraded at 18 h: 48%
[2]
  concentration at 24 h: 50 ng/mL
Rattus norvegicus [3]
  fold change (FC): 3
Rattus norvegicus [4]
  fold change (FC): 2.2
[5]
  Cmax: 364 ng/mL
Rattus norvegicus [6]
  Activity: Non-toxic
[7]
  Stability: Unstable
Rattus norvegicus [8]
  Activity: 1 mL
[9]
  Stability: Unstable
Rattus norvegicus [10]
  MST: >50 days
Blood
  Drug uptake: 5 ng/mL
Rattus norvegicus [11]
  Activity: 21%
Rattus norvegicus [12]
  Activity: 20%
Rattus norvegicus [13]
  Activity: 22%
Rattus norvegicus [14]
  Activity: Active
Rattus norvegicus [15]
  Activity: Non-toxic
Rattus norvegicus [16]
  Activity: Non-toxic
[17]
  half-life: > 53 h
Rattus norvegicus [18]
  MST: >50 days
[19]
  concentration at 0.25 h: 146 ng/mL
[20]
  degraded at 49 h: 85%
[21]
  degraded at 2 h: 9%
[22]
  remaining at 2 h: 52%
Rattus norvegicus [23]
  Activity: Non-toxic
Rattus norvegicus [24]
  Activity: Non-toxic
